Assay results as given in ChEMBL document CHEMBL3098000, “Imatinib analogs as potential agents for PET imaging of Bcr-Abl and c-KIT expression at a kinase level” (Bioorg Med Chem, 2014).

Columns and labels:
Bcr/Abl fusion protein = Bcr/Abl fusion protein (Homo sapiens, UniProt P00519); assay: Inhibition of Bcr-Abl (unknown origin) phosphorylation by spectrophotometric assay; type: protein assay
K562 [1] = assay: Drug uptake in human K562 cells expressing Bcr-Abl after 30 to 210 mins in presence of unlabelled STI-571; type: ADME, cell-based
[2] = Drug uptake in human wild-type U87 cells incubated for 1 to 2 hrs measured after drug washout
Tumour [3] = assay: Drug uptake in tumor of mouse xenografted with human U87WT cells expressing human wild type c-KIT at 100 uCi, iv after 60 to 120 mins by PET analysis; type: ADME, organism-based, Neoplasm; details: in vivo
Procedure, shortened: (§1)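 Nude mice carried K562, U87 or U87WT tumor cells injected in Matrigel (200 μl) into the dorsal shoulder areas. [18F]STI-571, labeled by nucleophilic substitution, was given at 100 μCi/mouse i.v. MicroPET imaging was done at 30, 60 and 90 min, with images also shown at 60 and 120 min. Some mice were sacrificed at 60 or 90 min for tissue sampling and autoradiography.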

[4] = Drug uptake in mouse right shoulder xenografted with human K562 cells expressing Bcr-Abl at 100 uCi, iv after 15 to 120 mins by PET analysis; type: ADME, organism-based; details: in vivo; procedure, shortened: as §1
[5] = Drug uptake in mouse digestive tract xenografted with human U87 cells at 100 uCi, iv after 15 to 120 mins by PET analysis; type: ADME, organism-based, U-87MG ATCC; details: in vivo; procedure, shortened: as §1
[6] = Drug uptake in human U87WT cells expressing human wild type c-KIT after 1 to 2 hrs; type: ADME, cell-based
Procedure, shortened: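 Cells were incubated with [18F]STI-571, and tracer accumulation and washout were measured at 1 and 2 h. U87WT cells were made by retroviral transduction of U87 cells with wild-type human c-KIT receptor. Specificity was tested by blocking with excess unlabelled STI-571.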

Intestine [7] = assay: Drug uptake in intestine of mouse xenografted with human U87WT cells expressing human wild type c-KIT at 100 uCi, iv after 60 to 120 mins by PET analysis; type: ADME, organism-based; details: in vivo; procedure, shortened: as §1
[8] = Drug uptake in mouse digestive tract xenografted with human U87WT cells expressing human wild type c-KIT at 100 uCi, iv after 15 to 120 mins by PET analysis; type: ADME, organism-based; details: in vivo; procedure, shortened: as §1
Tumour [9] = assay: Drug uptake in tumor of mouse xenografted with human K562 cells expressing Bcr-Abl at 100 uCi, iv after 60 to 120 mins by PET analysis; type: ADME, organism-based, Neoplasm; details: in vivo; procedure, shortened: as §1
Tumour [10] = assay: Drug uptake in tumor of mouse xenografted with human U87 cells at 100 uCi, iv after 60 to 120 mins by PET analysis; type: ADME, organism-based, Neoplasm, U-87MG ATCC; details: in vivo; procedure, shortened: as §1
Liver [11] = assay: Drug uptake in liver of mouse xenografted with human U87WT cells expressing human wild type c-KIT at 100 uCi, iv after 60 to 120 mins by PET analysis; type: ADME, organism-based; details: in vivo; procedure, shortened: as §1
[12] = Drug uptake in mouse right shoulder xenografted with human U87 cells at 100 uCi, iv after 15 to 120 mins by PET analysis; type: ADME, organism-based, U-87MG ATCC; details: in vivo, in the assay text read “U87WT cells” for “U87 cells”; procedure, shortened: as §1
K562 [13] = assay: Drug uptake in human K562 cells expressing Bcr-Abl after 1 to 2 hrs; type: ADME, cell-based
K562 [14] = assay: Drug uptake in human K562 cells expressing Bcr-Abl after 30 mins; type: ADME, cell-based; details: k562, 0.5 h
[15] = Drug uptake in mouse right shoulder xenografted with human U87WT cells expressing human wild type c-KIT at 100 uCi, iv after 15 to 120 mins by PET analysis; type: ADME, organism-based; details: in vivo; procedure, shortened: as §1
Liver [16] = assay: Drug uptake in liver of mouse xenografted with human U87 cells at 100 uCi, iv after 60 to 120 mins by PET analysis; type: ADME, organism-based, U-87MG ATCC; details: in vivo; procedure, shortened: as §1
K562 [17] = assay: Drug uptake in human K562 cells expressing Bcr-Abl incubated for 1 to 2 hrs measured after drug washout; type: ADME, cell-based
Liver [18] = assay: Drug uptake in liver of mouse xenografted with human K562 cells expressing Bcr-Abl at 100 uCi, iv after 60 to 120 mins by PET analysis; type: ADME, organism-based; details: in vivo; procedure, shortened: as §1
[19] = Drug uptake in mouse digestive tract xenografted with human K562 cells expressing Bcr-Abl at 100 uCi, iv after 15 to 120 mins by PET analysis; type: ADME, organism-based; details: in vivo; procedure, shortened: as §1
Intestine [20] = assay: Drug uptake in intestine of mouse xenografted with human K562 cells expressing Bcr-Abl at 100 uCi, iv after 60 to 120 mins by PET analysis; type: ADME, organism-based; details: in vivo; procedure, shortened: as §1
Intestine [21] = assay: Drug uptake in intestine of mouse xenografted with human U87 cells at 100 uCi, iv after 60 to 120 mins by PET analysis; type: ADME, organism-based, U-87MG ATCC; details: in vivo; procedure, shortened: as §1
Intestine [22] = assay: Drug uptake in intestine of mouse xenografted with human U87 cells after 45 mins by PET analysis; type: ADME, U-87MG ATCC; details: in vivo, 0.75 h
Mus musculus = assay: Drug uptake in mouse xenografted with human K562 cells expressing Bcr-Abl after 45 mins by PET analysis; type: ADME, organism-based; details: in vivo, 0.75 h
Intestine [23] = assay: Drug uptake in intestine of mouse xenografted with human U87WT cells expressing human wild type c-KIT after 45 mins by PET analysis; type: ADME, tissue-based; details: in vivo, 0.75 h

Bcr/Abl fusion protein, sequence (P00519 whole entry, the tested form may be a part): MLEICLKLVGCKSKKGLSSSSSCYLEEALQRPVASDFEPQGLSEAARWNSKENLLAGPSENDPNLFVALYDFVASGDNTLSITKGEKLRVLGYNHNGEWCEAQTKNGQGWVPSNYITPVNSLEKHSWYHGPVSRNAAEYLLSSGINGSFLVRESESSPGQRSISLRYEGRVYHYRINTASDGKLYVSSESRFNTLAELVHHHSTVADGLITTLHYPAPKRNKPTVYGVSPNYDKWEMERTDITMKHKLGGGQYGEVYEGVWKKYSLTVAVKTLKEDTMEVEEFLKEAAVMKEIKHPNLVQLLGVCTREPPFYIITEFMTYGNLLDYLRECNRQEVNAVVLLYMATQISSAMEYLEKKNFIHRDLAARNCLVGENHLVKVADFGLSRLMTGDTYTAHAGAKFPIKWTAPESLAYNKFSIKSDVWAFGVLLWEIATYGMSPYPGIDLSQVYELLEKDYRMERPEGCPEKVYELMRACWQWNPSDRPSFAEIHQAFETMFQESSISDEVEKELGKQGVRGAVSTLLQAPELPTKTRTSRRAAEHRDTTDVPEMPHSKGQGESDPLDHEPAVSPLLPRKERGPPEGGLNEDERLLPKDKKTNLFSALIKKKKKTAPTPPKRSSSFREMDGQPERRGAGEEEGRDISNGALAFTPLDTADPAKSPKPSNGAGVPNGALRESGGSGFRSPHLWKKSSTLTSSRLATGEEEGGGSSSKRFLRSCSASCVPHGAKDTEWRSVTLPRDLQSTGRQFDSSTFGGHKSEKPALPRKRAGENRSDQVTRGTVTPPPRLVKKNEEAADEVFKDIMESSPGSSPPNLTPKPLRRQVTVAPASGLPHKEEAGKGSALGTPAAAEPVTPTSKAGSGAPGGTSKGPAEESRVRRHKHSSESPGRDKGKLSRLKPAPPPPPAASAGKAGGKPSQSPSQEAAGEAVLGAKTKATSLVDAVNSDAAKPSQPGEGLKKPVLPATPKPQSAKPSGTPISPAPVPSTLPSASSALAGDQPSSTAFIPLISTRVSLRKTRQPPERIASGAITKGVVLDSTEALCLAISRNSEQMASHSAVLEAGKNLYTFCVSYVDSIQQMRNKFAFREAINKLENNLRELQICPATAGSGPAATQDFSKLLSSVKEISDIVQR
Bcr/Abl fusion protein, sequence (P11274 whole entry, further chain, the tested form may be a part): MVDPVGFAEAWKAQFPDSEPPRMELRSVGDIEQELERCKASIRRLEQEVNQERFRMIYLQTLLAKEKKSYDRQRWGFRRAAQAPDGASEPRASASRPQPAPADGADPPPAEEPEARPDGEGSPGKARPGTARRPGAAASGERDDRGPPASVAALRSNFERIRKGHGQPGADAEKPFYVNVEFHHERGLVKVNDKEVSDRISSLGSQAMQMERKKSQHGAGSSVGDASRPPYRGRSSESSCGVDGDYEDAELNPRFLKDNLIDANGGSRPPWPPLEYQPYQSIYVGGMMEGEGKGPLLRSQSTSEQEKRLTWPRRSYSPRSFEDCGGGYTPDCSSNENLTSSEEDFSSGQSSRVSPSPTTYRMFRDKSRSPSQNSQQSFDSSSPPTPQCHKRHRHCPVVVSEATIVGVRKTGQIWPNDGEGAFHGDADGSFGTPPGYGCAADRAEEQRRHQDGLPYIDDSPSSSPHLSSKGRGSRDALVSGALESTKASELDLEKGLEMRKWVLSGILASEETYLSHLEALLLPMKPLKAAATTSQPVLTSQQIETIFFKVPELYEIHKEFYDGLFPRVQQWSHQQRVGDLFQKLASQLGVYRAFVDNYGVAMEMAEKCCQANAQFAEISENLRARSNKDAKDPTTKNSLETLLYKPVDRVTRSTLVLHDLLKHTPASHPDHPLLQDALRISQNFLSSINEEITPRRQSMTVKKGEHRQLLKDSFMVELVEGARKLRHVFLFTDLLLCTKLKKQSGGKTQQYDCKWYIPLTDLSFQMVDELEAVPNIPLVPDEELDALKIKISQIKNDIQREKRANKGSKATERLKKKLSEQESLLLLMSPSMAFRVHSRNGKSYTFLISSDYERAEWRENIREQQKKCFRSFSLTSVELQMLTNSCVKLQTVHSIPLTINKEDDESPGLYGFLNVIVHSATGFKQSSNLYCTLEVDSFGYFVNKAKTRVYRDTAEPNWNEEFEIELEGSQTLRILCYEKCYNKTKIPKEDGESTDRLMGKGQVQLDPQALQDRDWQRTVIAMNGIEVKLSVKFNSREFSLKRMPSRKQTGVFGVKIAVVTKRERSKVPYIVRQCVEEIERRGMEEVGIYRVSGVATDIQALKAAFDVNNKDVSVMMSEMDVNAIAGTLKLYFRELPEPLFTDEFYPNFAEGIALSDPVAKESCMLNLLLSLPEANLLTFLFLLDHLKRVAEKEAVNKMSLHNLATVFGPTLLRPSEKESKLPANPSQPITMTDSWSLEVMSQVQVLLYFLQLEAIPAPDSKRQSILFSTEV

## Cc1ccc(NC(=O)c2ccc(CN3CCN(CCF)CC3)cc2)cc1Nc1nccc(-c2cccnc2)n1
Bcr/Abl fusion protein
  IC50: 1380 nM

## Cc1ccc(NC(=O)c2ccc(CN3CCN(CC[18F])CC3)cc2)cc1Nc1nccc(-c2cccnc2)n1
K562 [1]
  Drug uptake: Not Active
[2]
  Drug uptake: Not Active
Tumour [3]
  Drug uptake: Active
[4]
  Drug uptake: Active
[5]
  Drug uptake: Active
[6]
  Drug uptake: Not Active
Intestine [7]
  Drug uptake: Active
[8]
  Drug uptake: Active
Tumour [9]
  Drug uptake: Active
Tumour [10]
  Drug uptake: Active
Liver [11]
  Drug uptake: Active
[12]
  Drug uptake: Active
K562 [13]
  Drug uptake: Active
K562 [14]
  Drug uptake: Active
[15]
  Drug uptake: Active
Liver [16]
  Drug uptake: Active
K562 [17]
  Drug uptake: Active
Liver [18]
  Drug uptake: Active
[19]
  Drug uptake: Active
Intestine [20]
  Drug uptake: Active
Intestine [21]
  Drug uptake: Active

## Cc1ccc(NC(=O)c2ccc(CN3CCN(CCO)CC3)cc2)cc1Nc1nccc(-c2cccnc2)n1
Bcr/Abl fusion protein
  IC50: 7080 nM

## Cc1ccc(NC(=O)c2ccc(CN3CCN(Cc4ccc(I)cc4)CC3)cc2)cc1Nc1nccc(-c2cccnc2)n1
Bcr/Abl fusion protein
  IC50: 739 nM

## OC[C@H]1O[C@@H](O)[C@H]([18F])[C@@H](O)[C@@H]1O [FLUDEOXYGLUCOSE-F18]
Intestine [22]
  Drug uptake: Active
Mus musculus
  Drug uptake: Active
Intestine [23]
  Drug uptake: Active
